This is an account of results in ChEMBL document CHEMBL1955792, “Potent norovirus inhibitors based on the acyclic sulfamide scaffold” (Bioorg Med Chem, 2012).

Series [1] deals with Norovirus. The series is described as follows: Antiviral activity against Norovirus infected in HG23 cells assessed as inhibition of viral replication at 24 hrs by qRT-PCR analysis. The class given is functional. The following applies: read-out: ED50 (the source's name). The method, boiled down: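 Norwalk virus replicon-bearing HG23 cells were treated with compound, and NV genome levels were quantified by qRT-PCR at 24 h post-treatment. ED50 was derived from the reduction in genome levels. Values are the average of two independent experiments ± standard deviation.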
(In qPCR the cycle at which signal appears reflects the starting amount.)

Series [2] is described as follows: Cytotoxicity against human HG23 cells at 48 hrs. The following applies: for CC50 at 48 h: HG23 cells, read-out: TD50; for CC50: hg23, 48 h, 48 h, read-out: TD50 (the source's name). The class given is cell-based. An outline of the steps:
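Norwalk virus replicon-harboring HG23 cells were treated with compound for 48 h, then assayed with a commercial cell cytotoxicity kit. The median toxic dose (TD50) was calculated from this read-out. Values are the average of two independent experiments ± standard deviation.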

The nature of series [3]: Therapeutic index, ratio of TD50 for human HG23 cells to ED50 for Norovirus infected in HG23 cells. The class given is cell-based. The following applies: for Ratio TD50/ED50: hg23; for selectivity ratio: HG23 cells, read-out: Ratio TD50/ED50. The method, boiled down: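 TD50 in HG23 replicon cells was measured with a cell cytotoxicity assay kit after 48 h of treatment. […] The index is TD50 divided by ED50.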

Series [4] has as its system Norovirus. In words: Inhibition of Norovirus 3C protease.

The source made the active and inactive calls. No cut-off for these calls is given here.

For the compound `CN(CC(=O)NCCN1CCOCC1)S(=O)(=O)NCc1cccc(Oc2ccccc2)c1` [listing 1 of 2 here], the EC50 in series [1] (Norovirus, HG23, 24 h) worked out at 5.2 µM. The CC50 at 48 h in series [2] is 320 µM. Besides, the “Ratio TD50/ED50” value in series [3] is on record as 63.

Take `CCCC(NS(=O)(=O)NCc1cccc(Oc2ccccc2)c1)C(=O)NCCN1CCOCC1` (racemic): the EC50 in series [1] (Norovirus, HG23, 24 h) was > 10 µM. Further, the inhibition entry in series [4] is “inactive”.

Regarding `Cl.O=C(CNS(=O)(=O)NCc1cccc(Oc2ccccc2)c1)N1CCN(Cc2ccccc2)CC1`, the EC50 in series [1] was 5.7 µM. Besides, in series [2], the CC50 was determined as 120 µM. In addition, in series [3], the “Ratio TD50/ED50” value turned out to be 21.

As to `O=S1(=O)N(CCN2CCOCC2)CCN1Cc1cccc(Oc2ccccc2)c1`, the EC50 in series [1] (Norovirus, HG23, 24 h) came out at 4.2 µM. Besides, the CC50 at 48 h in series [2] was found to be 51 µM.

Consider `O=C(CN(Cc1ccccc1)S(=O)(=O)NCc1cccc(Oc2ccccc2)c1)NCCN1CCOCC1` [listing 1 of 3 here], for which, in series [1] (Norovirus, HG23, 24 h), the EC50 came out at 3.8 µM. Besides, the CC50 at 48 h in series [2] worked out at 45 µM.

As to `O=C(CNS(=O)(=O)NCc1cccc(Oc2ccccc2)c1)NC1CCC(C(=O)O)CC1` (configuration not stated), the EC50 in series [1] (Norovirus, HG23, 24 h) is > 10 µM. In series [4], the inhibition result is “inactive”.

With `O=S1(=O)NCCN1Cc1cccc(Oc2ccccc2)c1`, the EC50 in series [1] (Norovirus, HG23, 24 h) came to 4.1 µM.

For `CN(CC(=O)NCCN1CCOCC1)S(=O)(=O)NCc1cccc(Oc2ccccc2)c1.Cl`, the EC50 in series [1] is 10.1 µM. Besides, in series [2], the CC50 came out at 235 µM. In addition, the “Ratio TD50/ED50” value in series [3] was 24.

Consider `COC(=O)C1CCN(C(=O)CNS(=O)(=O)NCc2cccc(Oc3ccccc3)c2)CC1`, for which, in series [1] (Norovirus, HG23, 24 h), the EC50 is > 10 µM. Besides, in series [4], the inhibition result was “inactive”.

As to `O=C(CNS(=O)(=O)NCc1cccc(Oc2ccccc2)c1)NCCN1CCOCC1` [listing 1 of 3 here], the EC50 in series [1] amounted to 5.1 µM. The CC50 in series [2] was 330 µM. The selectivity ratio in series [3] came to 65.

On to `O=C(CNS(=O)(=O)NCc1cccc(Oc2ccccc2)c1)NCCN1CCOCC1` [listing 2 of 3 here], for which, in series [1] (Norovirus, HG23, 24 h), the EC50 came out at 8.5 µM. Besides, in series [2], the CC50 at 48 h amounted to 165 µM.

As to `CC(NS(=O)(=O)NCc1cccc(Oc2ccccc2)c1)C(=O)NCCN1CCOCC1` (racemic; 6b) [listing 1 of 2 here], in series [4], the inhibition entry is “inactive”.

For `O=C(CNS(=O)(=O)NCc1cccc(Oc2ccccc2)c1)N1CCN(Cc2ccccc2)CC1` [listing 1 of 2 here], the EC50 in series [1] (Norovirus, HG23, 24 h) came to 5.5 µM. Further, in series [2], the CC50 at 48 h stood at 145 µM. Further, the selectivity ratio in series [3] worked out at 26.

For the compound `O=C(CNS(=O)(=O)NCc1cccc(Oc2ccccc2)c1)NCCc1ccccc1`, the EC50 in series [1] (Norovirus, HG23, 24 h) was > 10 µM. Moreover, the inhibition entry in series [4] is “inactive”.

Regarding `CC(NS(=O)(=O)NCc1cccc(Oc2ccccc2)c1)C(=O)NCCN1CCOCC1` (racemic; 7b), the inhibition result in series [4] is “inactive”.

On to `O=C(CN(Cc1ccccc1)S(=O)(=O)NCc1cccc(Oc2ccccc2)c1)NCCN1CCOCC1` [listing 2 of 3 here], for which, in series [1], the EC50 stood at 3.9 µM. The CC50 in series [2] was 55 µM.

Regarding `CSCCC(NS(=O)(=O)NCc1cccc(Oc2ccccc2)c1)C(=O)NCCN1CCOCC1` (racemic; 7d), the inhibition entry in series [4] was “inactive”.

In the case of `O=C(CNS(=O)(=O)NCc1cccc(Oc2ccccc2)c1)N1CCN(Cc2ccccc2)CC1` [listing 2 of 2 here], the inhibition result in series [4] was “inactive”.

Regarding `O=C(CN(Cc1ccccc1)S(=O)(=O)NCc1cccc(Oc2ccccc2)c1)NCCN1CCOCC1` [listing 3 of 3 here], in series [4], the inhibition entry was “inactive”.

In the case of `CSCCC(NS(=O)(=O)NCc1cccc(Oc2ccccc2)c1)C(=O)NCCN1CCOCC1` (racemic; 6d) [listing 1 of 2 here], the EC50 in series [1] (Norovirus, HG23, 24 h) was determined as 4.5 µM. In series [2], the CC50 at 48 h came out at 124 µM. The selectivity ratio in series [3] is > 27.

With `CSCCC(NS(=O)(=O)NCc1cccc(Oc2ccccc2)c1)C(=O)NCCN1CCOCC1.Cl` (racemic; 7d), the CC50 in series [2] was determined as 230 µM. In series [3], the “Ratio TD50/ED50” value is on record as 54.

Turning to `CC(NS(=O)(=O)NCc1cccc(Oc2ccccc2)c1)C(=O)NCCN1CCOCC1` (racemic; 6b) [listing 2 of 2 here], the EC50 in series [1] (Norovirus, HG23, 24 h) was > 10 µM.

For the compound `COC(=O)CNS(=O)(=O)NCc1cccc(Oc2ccccc2)c1`, the EC50 in series [1] (Norovirus, HG23, 24 h) is > 10 µM. The inhibition result in series [4] was “inactive”.

In the case of `O=C(CNS(=O)(=O)NCc1cccc(Oc2ccccc2)c1)NCCN1CCOCC1` [listing 3 of 3 here], the inhibition result in series [4] is “inactive”.

Take `COC(=O)C1CCC(NC(=O)CNS(=O)(=O)NCc2cccc(Oc3ccccc3)c2)CC1` (configuration not stated): the EC50 in series [1] (Norovirus, HG23, 24 h) was > 10 µM. The CC50 at 48 h in series [2] was 75 µM. Further, the inhibition entry in series [4] is “inactive”.

As to `CCOC(=O)N1CCN(C(=O)CNS(=O)(=O)NCc2cccc(Oc3ccccc3)c2)CC1`, in series [1] (Norovirus, HG23, 24 h), the EC50 was determined as 8.2 µM. Further, the CC50 at 48 h in series [2] came out at 130 µM. Also, in series [4], the inhibition result is “inactive”.

Turning to `O=C(O)CCCCN1CCN(Cc2cccc(Oc3ccccc3)c2)S1(=O)=O`, the EC50 in series [1] (Norovirus, HG23, 24 h) is 6.1 µM.

Regarding `CN(CC(=O)NCCN1CCOCC1)S(=O)(=O)NCc1cccc(Oc2ccccc2)c1` [listing 2 of 2 here], the inhibition entry in series [4] was “inactive”.

Consider `CSCCC(NS(=O)(=O)NCc1cccc(Oc2ccccc2)c1)C(=O)NCCN1CCOCC1` (racemic; 6d) [listing 2 of 2 here], for which, in series [4], the inhibition entry is “inactive”.

On to `O=C(CNS(=O)(=O)NCc1cccc(Oc2ccccc2)c1)NCc1ccco1`, for which the EC50 in series [1] (Norovirus, HG23, 24 h) was > 10 µM. Moreover, in series [4], the inhibition entry is “inactive”.

Take `O=C(O)C1CCN(C(=O)CNS(=O)(=O)NCc2cccc(Oc3ccccc3)c2)CC1`: the EC50 in series [1] (Norovirus, HG23, 24 h) is > 10 µM. The inhibition result in series [4] is “inactive”.

As to `O=C(CNS(=O)(=O)NCc1cccc(Oc2ccccc2)c1)NCc1ccccc1`, the EC50 in series [1] (Norovirus, HG23, 24 h) amounted to 8.1 µM. Also, the CC50 at 48 h in series [2] amounted to 47 µM. Also, the inhibition result in series [4] is “inactive”.
